Drawing on ChEMBL document CHEMBL3286331, “Design, synthesis and evaluation of novel quinazoline-2,4-dione derivatives as chitin synthase inhibitors and antifungal agents” (Bioorg Med Chem, 2014), this text covers MIC, Ratio and IC50 for 3 compounds.

As a reminder, the MIC is the lowest concentration found to suppress growth. A high value points to a need for much substance. One may read the IC50 as the concentration that inhibits the measured activity by half.

Experiment [1] concerns Staphylococcus aureus. The experiment in a line: Antibacterial activity against Staphylococcus aureus ATCC 25923 after overnight incubation by disc diffusion method. The class given is functional. A digest of the protocol:
(§1)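 Agar disc diffusion on beef extract–peptone medium (1% peptone, 0.3% beef extract, 0.5% NaCl, […]), compounds dissolved in sterile water; streptomycin sulfate positive control; plates incubated overnight at 37 °C, then MIC recorded (mg/L).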

The next experiment deals with Cryptococcus neoformans. The experiment can be described thus: Antifungal activity against Cryptococcus neoformans after 48 hrs by disc diffusion method. The experiment is classed as functional. The gist of the method: (§2)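 Disc diffusion on modified Sabouraud-chloramphenicol agar (1% peptone, 2% glucose, […]), compounds as sterile-water stocks; fluconazole and polyoxin B positive controls; MIC (mg/L) recorded after 48 h at 37 °C.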

The subject of a further experiment is Bacillus spizizenii. The experiment can be described thus: Antibacterial activity against Bacillus subtilis ATCC 6633 after overnight incubation by disc diffusion method. The experiment is classed as functional. A digest of the protocol: as §1
Background: In agar diffusion tests the substance spreads into inoculated agar from a disc or well.

The subject of experiment [2] is Aspergillus flavus. The experiment can be described thus: Ratio of polyoxin B MIC to compound MIC for Aspergillus flavus. The experiment is classed as functional.
For experiment [3], the system named is Candida albicans. The experiment can be described thus: Ratio of fluconazole MIC to compound MIC for Candida albicans ATCC 76615. The class given is functional.
The test system of experiment [4] is Staphylococcus aureus. The experiment in a line: Antibacterial activity against methicillin-resistant Staphylococcus aureus N315 after overnight incubation by disc diffusion method. The class given is functional. A digest of the protocol: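 Disc diffusion on beef extract-peptone agar (1% peptone, 0.3% beef extract, 0.5% NaCl, […]); compounds dissolved in sterile water; streptomycin sulfate positive control; plates incubated overnight at 37 °C, then MIC (mg/L) recorded.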

Another experiment deals with Pseudomonas aeruginosa. The experiment in a line: Antibacterial activity against Pseudomonas aeruginosa CR56 after overnight incubation by disc diffusion method. The class given is functional. A digest of the protocol: as §1
The test system of experiment [5] is Candida albicans. The experiment in a line: Ratio of polyoxin B MIC to compound MIC for Candida albicans ATCC 76615. The class given is functional.
Experiment [6] has as its system Aspergillus flavus. The experiment can be described thus: Antifungal activity against Aspergillus flavus after 48 hrs by disc diffusion method. The experiment is classed as functional. A digest of the protocol: as §2
Experiment [7] deals with Aspergillus flavus. The experiment can be described thus: Ratio of fluconazole MIC to compound MIC for Aspergillus flavus. The class given is functional.
The nature of experiment [8]: Inhibition of Saccharomyces cerevisiae CGMCC 2.145 chitin synthase assessed as UDP-GlcNAc conversion to chitin after 45 mins by ELISA. The gist of the method: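 Enzyme prepared from S. cerevisiae cells sonicated at 4 °C in 50 mM Tris–HCl pH 7.0 with protease inhibitors and PMSF; 55,000 g membrane pellet used. Wells hold UDP-GlcNAc plus 320 mM GlcNAc, compound in Tris buffer (final DMSO below 3%), 45 min at 37 °C. Chitin detected with HRP–wheat germ agglutinin, TMB read at 450 nm against a chitin standard curve; IC50 derived.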
On the technique in general: In an ELISA, binding on a coated surface is turned into a signal by an enzyme label.

Another experiment deals with Bacillus. The experiment can be described thus: Antibacterial activity against Bacillus proteus after overnight incubation by disc diffusion method. The experiment is classed as functional. A digest of the protocol:
as §1

In experiment [9] the test system is Candida albicans. The experiment in a line: Antifungal activity against Candida albicans ATCC 76615 after 48 hrs by disc diffusion method. Conditions: ATCC 76615, 48 h. The class given is functional. The gist of the method:
as §2

A further experiment has as its system Escherichia coli. The experiment can be described thus: Antibacterial activity against Escherichia coli JM 109 after overnight incubation by disc diffusion method. The class given is functional. The gist of the method: as §1

With `CN(CC(=O)Nc1cccc([N+](=O)[O-])c1)CC(O)Cn1c(=O)c2ccccc2n(C)c1=O.Cl` (stereo not drawn), the MIC against Staphylococcus aureus [1] is at least 512 µg/mL; against Cryptococcus neoformans, 8 µg/mL; against Bacillus spizizenii, at least 512 µg/mL; against Staphylococcus aureus [4], at least 512 µg/mL; in the experiment with Pseudomonas aeruginosa it was at least 512 µg/mL; against Aspergillus flavus [6], 4 µg/mL. Besides, the MIC in the experiment on Bacillus was at least 512 µg/mL; with Candida albicans [9], 4 µg/mL; in the experiment with Escherichia coli it was at least 512 µg/mL. In addition, the Ratio is given as 8 in the experiment on Aspergillus flavus [2], 8 in the experiment with Candida albicans [3], 4 in the experiment on Candida albicans [5] and 16 in the experiment with Aspergillus flavus [7]. Further, the IC50 in experiment [8] was found to be 240 µM.

With `CN(CC(=O)Nc1ccc(CC#N)cc1)CC(O)Cn1c(=O)c2ccccc2n(C)c1=O.Cl` (stereo not drawn), the MIC in the experiment on Staphylococcus aureus [1] was at least 512 µg/mL; with Cryptococcus neoformans, 4 µg/mL; with Bacillus spizizenii it was at least 512 µg/mL; with Staphylococcus aureus [4], at least 512 µg/mL; in the experiment on Pseudomonas aeruginosa, at least 512 µg/mL; with Aspergillus flavus [6], 8 µg/mL. The MIC is at least 512 µg/mL in the experiment with Bacillus, 4 µg/mL with Candida albicans [9] and at least 512 µg/mL against Escherichia coli. Moreover, the Ratio in the experiment on Candida albicans [3] is listed as 8; in the experiment with Candida albicans [5], 4. The IC50 in experiment [8] was determined as 120 µM.

In the case of `CN(CC(=O)N(Cc1ccccc1)Cc1ccccc1)CC(O)Cn1c(=O)c2ccccc2n(C)c1=O.Cl` (stereo not drawn), the MIC against Staphylococcus aureus [1] is at least 512 µg/mL; against Cryptococcus neoformans it was 2 µg/mL; against Bacillus spizizenii, at least 512 µg/mL; in the experiment on Staphylococcus aureus [4] it was at least 512 µg/mL; in the experiment on Pseudomonas aeruginosa it was at least 512 µg/mL; in the experiment with Aspergillus flavus [6] it was 4 µg/mL. For the same compound, the minimal inhibitory concentration (MIC) is at least 512 µg/mL against Bacillus, 64 µg/mL with Candida albicans [9] and at least 512 µg/mL in the experiment on Escherichia coli. Moreover, the Ratio is reported as 8 with Aspergillus flavus [2] and 16 in the experiment on Aspergillus flavus [7]. In addition, the IC50 in experiment [8] is 160 µM.
